In data set [1] the test system is L1210. Put plainly: Inhibition of RNA synthesis in mouse L1210 cells preincubated for 3 hrs followed by [3H]-uridine addition measured after 1 hr by scintillation spectrometric analysis. The format is functional. To be noted: read-out: ED50 (the source's name). The method, boiled down:
(§1)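 L1210 suspension at 2 × 10^6/ml in 1640 medium with 10% fetal calf serum and 20 mM HEPES, pH 7.2. Drug tested at 100 to 0.100 µM in half-log steps, 3 h at 37° with shaking. Pulse 1 h with 0.5 µCi/ml [3H]thymidine (DNA) or [3H]uridine (RNA). TCA-precipitable counts expressed as % of control; ED50 read from the points bracketing 50%, with the bracketing assays repeated.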

Data set [2] has as its system P388. The data set is described as follows: Antitumor activity against mouse P388 cells allografted in mouse assessed as increase in survival time at 0.06 mg/kg, ip qd administered for 9 days relative to control. The format is functional. To be noted: route intraperitoneal.
Data set [3] concerns Mus musculus. Put plainly: Acute toxicity in mouse allografted with mouse P388 cells assessed as survival less than 5 days at 0.06 to 4 mg/kg, ip qd. Type of data set: organism-based. Details: dose 0.06-4 mg/kg, route intraperitoneal. To be noted: in vivo, 120 h. The method, boiled down: (§2)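 BDF or CDF mice were implanted ip with 10^6 P-388 lymphocytic leukemia cells on day 0 and dosed ip on days 1-9. Acute toxic drug deaths were scored as survival of less than 5 days after the start of treatment. Testing was done by the NCI Drug Research and Development Program.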

The subject of data set [4] is P388. The data set is described as follows: Antitumor activity against mouse P388 cells allografted in mouse assessed as increase in survival time at 1 mg/kg, ip qd administered for 9 days relative to control. The format is functional. To be noted: route intraperitoneal.
Data set [5] concerns P388. Put plainly: Antitumor activity against mouse P388 cells allografted in mouse assessed as change in survival time at 4 mg/kg, ip qd administered for 9 days relative to control. Type of data set: functional. To be noted: route intraperitoneal.
Data set [6] concerns Calf thymus DNA. The data set is described as follows: Binding affinity to calf thymus DNA assessed as bathochromatic shift at 1:1 to 16:1 compound to DNA ratio by UV-visible spectra analysis. Type of data set: nucleic-acid assay. To be noted: Bos taurus. The gist of the method:
(§3)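 Calf thymus DNA stock sonicated on ice to limit precipitation of the complex. DNA concentration was taken from the supplier's phosphorus content. UV-visible spectra were recorded.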

In data set [7] the test system is P388. Put plainly: Antitumor activity against mouse P388 cells allografted in mouse assessed as increase in survival time at 0.25 mg/kg, ip qd administered for 9 days relative to control. The format is functional. To be noted: route intraperitoneal.
The subject of data set [8] is L1210. Put plainly: Inhibition of DNA synthesis in mouse L1210 cells preincubated for 3 hrs followed by [3H]-thymidine addition measured after 1 hr by scintillation spectrometric analysis. The format is functional. Conditions: read-out: ED50 (the source's name). The method, boiled down:
as §1

Data set [9] deals with Calf thymus DNA. Put plainly: Binding affinity to calf thymus DNA assessed as increase in melting temperature at 2.1 x 10^-5 M by UV spectrophotometric analysis. The format is nucleic-acid assay. To be noted: Bos taurus.
Data set [10] deals with Calf thymus DNA. The data set is described as follows: Binding affinity to calf thymus DNA assessed as decrease in absorptivity of visible maxima of compound at 1:1 to 16:1 compound to DNA ratio by UV-visible spectra analysis. Type of data set: nucleic-acid assay. To be noted: Bos taurus. The gist of the method:
as §3

Data set [11] deals with P388. The data set is described as follows: Antitumor activity against mouse P388 cells allografted in mouse assessed as increase in survival time at 0.12 mg/kg, ip qd administered for 9 days relative to control. The format is functional. To be noted: route intraperitoneal.
Data set [12] has as its system P388. The data set is described as follows: Antitumor activity against mouse P388 cells allografted in mouse assessed as increase in survival time at 0.5 mg/kg, ip qd administered for 9 days relative to control. To be noted: route intraperitoneal. The format is functional.
The subject of data set [13] is L1210. Put plainly: Inhibition of RNA synthesis in mouse L1210 cells at < 100 uM preincubated for 3 hrs followed by [3H]-uridine addition measured after 1 hr by scintillation spectrometric analysis. Type of data set: functional, cell-based. The gist of the method:
as §1

Data set [14] relates to L1210. The data set is described as follows: Inhibition of DNA synthesis in mouse L1210 cells at < 100 uM preincubated for 3 hrs followed by [3H]-thymidine addition measured after 1 hr by scintillation spectrometric analysis. Type of data set: functional, cell-based. The method, boiled down:
as §1

Data set [15] concerns P388. The data set is described as follows: Antitumor activity against mouse P388 cells allografted in mouse assessed as increase in survival time at 12.5 mg/kg, ip qd administered for 9 days relative to control. The format is functional. Conditions: route intraperitoneal.
The subject of data set [16] is P388. Put plainly: Antitumor activity against mouse P388 cells allografted in mouse assessed as increase in survival time at 3.12 mg/kg, ip qd administered for 9 days relative to control. Type of data set: functional. To be noted: route intraperitoneal.
Data set [17] concerns P388. Put plainly: Antitumor activity against mouse P388 cells allografted in mouse assessed as increase in survival time at 25 mg/kg, ip qd administered for 9 days relative to control. To be noted: route intraperitoneal. Type of data set: functional.
In data set [18] the test system is P388. Put plainly: Antitumor activity against mouse P388 cells allografted in mouse assessed as increase in survival time at 1.56 mg/kg, ip qd administered for 9 days relative to control. The format is functional. Conditions: route intraperitoneal.
The subject of data set [19] is P388. The data set is described as follows: Antitumor activity against mouse P388 cells allografted in mouse assessed as increase in survival time at 50 mg/kg, ip qd administered for 9 days relative to control. The format is functional. To be noted: route intraperitoneal.
Data set [20] has as its system P388. The data set is described as follows: Antitumor activity against mouse P388 cells allografted in mouse assessed as increase in survival time at 6.25 mg/kg, ip qd administered for 9 days relative to control. Type of data set: functional. Conditions: route intraperitoneal.
In data set [21] the test system is Calf thymus DNA. The data set is described as follows: Binding affinity to calf thymus DNA assessed as increase in melting temperature at 1.54 x 10^-5 M by UV spectrophotometric analysis. Type of data set: nucleic-acid assay. To be noted: Bos taurus.
Data set [22] concerns Mus musculus. The data set is described as follows: Acute toxicity in mouse allografted with mouse P388 cells assessed as survival less than 5 days at 1.56 to 50 mg/kg, ip qd. The format is organism-based. Conditions: in vivo, 120 h. Details: dose 1.56-50 mg/kg, route intraperitoneal. The method, boiled down:
as §2

Data set [23] deals with Calf thymus DNA. Put plainly: Binding affinity to calf thymus DNA assessed as increase in melting temperature at 2 x 10^-5 M by UV spectrophotometric analysis. Type of data set: nucleic-acid assay. To be noted: Bos taurus.
Data set [24] has as its system P388. The data set is described as follows: Antitumor activity against mouse P388 cells allografted in mouse assessed as increase in survival time at 2 mg/kg, ip qd administered for 9 days relative to control. Conditions: route intraperitoneal. The format is functional.
Data set [25] deals with P388. Put plainly: Antitumor activity against mouse P388 cells allografted in mouse assessed as increase in survival time at 75 mg/kg, ip qd administered for 9 days relative to control. Type of data set: functional. Conditions: route intraperitoneal.
The subject of data set [26] is Mus musculus. The data set is described as follows: Acute toxicity in mouse allografted with mouse P388 cells assessed as survival less than 5 days at 1.56 to 75 mg/kg, ip qd. To be noted: in vivo, 120 h. The format is organism-based. Set-up: dose 1.56-75 mg/kg, route intraperitoneal. The gist of the method:
as §2

The subject of data set [27] is Calf thymus DNA. The data set is described as follows: Binding affinity to calf thymus DNA assessed as increase in melting temperature at 1.63 x 10^-5 M by UV spectrophotometric analysis. Type of data set: nucleic-acid assay. To be noted: Bos taurus.

The source made the active and inactive calls. The calls are words filed in the database; no cut-off is given here.

Take `COc1cccc2c1C(=O)c1c(O)c3c(c(O)c1C2=O)C[C@@](O)(C(=O)CO)C[C@@H]3O[C@H]1C[C@H](N)[C@H](O)[C@H](C)O1` [DOXORUBICIN]: the EC50 in data set [1] is 900 nM; in [8], 800 nM. Also, the T/C in data set [2] amounted to 139; in data set [4], 212; in data set [5], 71; in data set [7], 162; in data set [11], 156; in data set [12] it was 182. The Activity result in [3] is “Non-toxic”. Besides, the result in data set [6] and in data set [10] was Active. Moreover, the ΔTm (as a rule, the change in melting temperature against a reference sample) in [9] came out at 17.8 °C.

Consider `COC(=O)[C@]1(O)Cc2c(O)c3c(c(O)c2[C@@H](O)C1)C(=O)c1c(OC)cccc1C3=O`, for which the inhibition entry in [13] and in data set [14] was “inactive” in each case.

Take `COc1cccc2c1C(=O)c1c(O)c3c(c(O)c1C2=O)C[C@@](O)(C(=O)O)C[C@@H]3O[C@H]1C[C@H](N)[C@H](O)[C@H](C)O1.Cl`: the T/C in [15] is given as 151; in [16], 107; in data set [17], 163; in data set [18], 100; in data set [19] it was 151; in data set [20] it was 142. Moreover, the figures for the EC50 in data set [1] and in [8] were 65000 nM and more than 100000 nM, respectively. Moreover, the ΔTm in [21] worked out at 2.6 °C. The result in data set [6] and in data set [10] was Active. Moreover, the Activity entry in [22] was “Non-toxic”.

Consider `COc1cccc2c1C(=O)c1c(O)c3c(c(O)c1C2=O)C[C@@](O)(C(C)=O)C[C@@H]3O[C@H]1C[C@H](N)[C@H](O)[C@H](C)O1` [DAUNORUBICIN], for which the EC50 in [1] and in data set [8] was 300 nM throughout. In addition, the ΔTm in data set [23] came out at 16.8 °C. Besides, the T/C amounted to 112 in data set [2]; 157 in data set [4]; 96 in [5]; 142 in [7]; 150 in data set [24]; 130 in data set [11]. For the same compound, the T/C in data set [12] is on record as 150. Moreover, the Activity result in data set [3] is “Non-toxic”. In addition, the outcome in [6] and in data set [10] was Active.

As for `COC(=O)[C@]1(O)Cc2c(O)c3c(c(O)c2[C@@H](O[C@H]2C[C@H](N)[C@H](O)[C@H](C)O2)C1)C(=O)c1c(OC)cccc1C3=O.Cl`, the T/C was 112 in data set [15]; 103 in data set [16]; 141 in data set [25]; 115 in data set [17]; 107 in [18]; 125 in data set [19]. In data set [20], the T/C came out at 108. Besides, the EC50 came out at 900 nM in [1] and 2000 nM in data set [8]. Further, the Activity entry in data set [26] is listed as “Non-toxic”. Besides, in data set [27], the ΔTm amounted to 12.6 °C. The result in data set [6] and in data set [10] was Active.

`COc1cccc2c1C(=O)c1c(O)c3c(c(O)c1C2=O)C[C@@](O)(C(=O)O)C[C@@H]3O`: the inhibition entry in data set [13] and in [14] was “inactive” each time.
